Experimental data: paper PMC10928850 (RSC Advances, 2024)
In brackets after ≈: the same amount, converted by molar mass.

Assays:
[1] = system: normal lung (WI-38) cell line; experiment: MTT cytotoxicity, normal lung WI-38; assay type: cell-based; settings: Homo sapiens, WI-38, 48 h, read-out: IC50 Normal lung (WI-38)
[2] = system: human lung (A549) cancer cell line; experiment: MTT cytotoxicity, lung cancer A549; assay type: cell-based; settings: A549, 48 h, read-out: IC50 Lung cancer (A549)
Summary of the method: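 Human lung A549 cells, run alongside Caco-2 colon cancer and normal WI-38 lung cells, were exposed to test compound. Viability was read by MTT, with optical density at 590. IC50 and percentage growth inhibition were computed with IC50 calculation software.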

[3] = system: human colon (Caco-2) cancer cell line; experiment: MTT cytotoxicity, colon cancer Caco-2; assay type: cell-based; settings: for IC50: Homo sapiens, Caco-2, 48 h, read-out: IC50 Colon cancer (Caco-2); for Therapeutic index (TI) Colon cancer (Caco-2): IC50 on the normal cells (WI-38)/IC50 on the cancer cells (Caco-2)
[4] = target: acetylcholinesterase (AChE) (Homo sapiens, UniProt P22303); experiment: Acetylcholinesterase inhibition, Ellman's method; assay type: biochemical; settings: for AChE Inhibition (%): at the same concentration, mean ± SE, three replicates
[5] = system: bovine serum albumin (BSA); experiment: Anti-arthritic: inhibition of protein denaturation; settings: inhibitory effect, at the same concentration; mean ± SE, three replicates
[6] = Iron reducing power; settings: mean ± SE, three replicates
Summary of the method: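 Reducing power was measured by the Oyaizu method and expressed in μg mL−1, with ascorbic acid as the standard.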

[7] = DPPH radical scavenging activity; settings: mean ± SE, three replicates
[8] = system: β-glucosidase; experiment: β-Glucosidase enzyme inhibition; assay type: biochemical; settings: mean ± SE, three replicates; for β-Glucosidase Inhibition (%): at the same concentration
[9] = ABTS radical scavenging assay; settings: at equal concentrations; mean ± SE, three replicates
[10] = system: proteinase (trypsin); experiment: Anti-arthritic: proteinase inhibitory activity; assay type: biochemical; settings: at the same concentration; mean ± SE, three replicates
[11] = Total antioxidant capacity; settings: mean ± SE, three replicates
[12] = target: T1, α-amylase (Sus scrofa, UniProt P00690); experiment: α-Amylase enzyme inhibition; assay type: biochemical; settings: at the same concentration; mean ± SE, three replicates
T1 sequence (P00690 16-511): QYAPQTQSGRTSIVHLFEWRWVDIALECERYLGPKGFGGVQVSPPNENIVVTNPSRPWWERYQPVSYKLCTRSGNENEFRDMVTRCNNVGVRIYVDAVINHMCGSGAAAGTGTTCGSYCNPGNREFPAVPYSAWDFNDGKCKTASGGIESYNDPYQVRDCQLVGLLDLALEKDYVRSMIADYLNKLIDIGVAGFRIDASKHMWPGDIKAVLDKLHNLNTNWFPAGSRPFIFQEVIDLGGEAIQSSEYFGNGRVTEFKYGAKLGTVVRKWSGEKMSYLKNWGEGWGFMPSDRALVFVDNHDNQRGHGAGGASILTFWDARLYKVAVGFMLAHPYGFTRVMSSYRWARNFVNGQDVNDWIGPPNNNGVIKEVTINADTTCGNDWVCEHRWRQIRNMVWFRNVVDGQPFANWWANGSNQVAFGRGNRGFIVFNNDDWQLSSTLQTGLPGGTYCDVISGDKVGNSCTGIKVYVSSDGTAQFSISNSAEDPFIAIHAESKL

[13] = target: α-glucosidase (Saccharomyces cerevisiae, UniProt P53341); experiment: α-Glucosidase enzyme inhibition; assay type: biochemical; settings: at the same concentration; mean ± SE, three replicates
[14] = system: α-glucosidase enzyme; experiment: Electrophoretic α-glucosidase pattern; assay type: biochemical; settings: enzyme treated at concentration equivalent to IC50

Sequence of acetylcholinesterase (AChE) (P22303 32-614, species assumed): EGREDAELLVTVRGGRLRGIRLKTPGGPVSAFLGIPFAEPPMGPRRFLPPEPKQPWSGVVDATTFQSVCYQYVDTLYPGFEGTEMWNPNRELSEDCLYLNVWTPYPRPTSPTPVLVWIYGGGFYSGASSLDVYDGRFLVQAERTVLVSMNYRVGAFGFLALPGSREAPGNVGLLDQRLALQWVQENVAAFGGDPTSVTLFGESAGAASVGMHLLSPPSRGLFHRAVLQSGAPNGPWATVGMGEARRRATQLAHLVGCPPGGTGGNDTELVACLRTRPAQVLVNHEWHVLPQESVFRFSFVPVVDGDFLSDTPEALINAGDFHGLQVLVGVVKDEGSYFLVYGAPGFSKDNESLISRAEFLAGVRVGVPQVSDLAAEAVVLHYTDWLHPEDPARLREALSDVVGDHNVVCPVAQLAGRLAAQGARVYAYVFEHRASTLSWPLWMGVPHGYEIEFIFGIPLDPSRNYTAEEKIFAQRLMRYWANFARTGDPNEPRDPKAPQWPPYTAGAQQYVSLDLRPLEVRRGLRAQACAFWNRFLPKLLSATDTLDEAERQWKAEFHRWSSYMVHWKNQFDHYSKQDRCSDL
Sequence of α-glucosidase (P53341 whole entry): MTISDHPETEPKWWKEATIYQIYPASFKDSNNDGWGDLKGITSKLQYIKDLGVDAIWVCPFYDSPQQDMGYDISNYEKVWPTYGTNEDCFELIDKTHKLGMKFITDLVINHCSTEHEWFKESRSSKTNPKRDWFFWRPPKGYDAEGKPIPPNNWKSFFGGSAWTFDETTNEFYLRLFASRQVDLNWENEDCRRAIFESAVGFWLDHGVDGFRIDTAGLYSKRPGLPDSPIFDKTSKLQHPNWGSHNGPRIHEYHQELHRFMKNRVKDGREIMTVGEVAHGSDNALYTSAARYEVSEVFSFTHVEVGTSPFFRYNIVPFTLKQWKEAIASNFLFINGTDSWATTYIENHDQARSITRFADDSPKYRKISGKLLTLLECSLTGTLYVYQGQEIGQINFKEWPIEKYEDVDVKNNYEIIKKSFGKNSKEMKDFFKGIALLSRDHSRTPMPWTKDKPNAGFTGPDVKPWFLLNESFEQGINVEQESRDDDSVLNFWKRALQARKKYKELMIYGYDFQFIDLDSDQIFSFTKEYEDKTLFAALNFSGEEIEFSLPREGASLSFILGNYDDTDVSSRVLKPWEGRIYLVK

Row | SMILES | IC50 [1] | IC50 [2] | IC50 [3] | Therapeutic index (TI) Colon cancer (Caco-2) [3] | IC50 [4] | AChE Inhibition (%) [4] | Anti-arthritic activity: Proteinase denaturation (%) [5] | Antioxidant activity IRP [6] | Scavenging activity DPPH IC50 [7] | β-Glucosidase Inhibition (%) [8] | β-Glucosidase IC50 [8] | Scavenging activity ABTS (%) [9] | Anti-arthritic activity: Inhibition of proteinase (%) [10] | Antioxidant activity TAC [11] | α-Amylase Inhibition (%) [12] | α-Glucosidase Inhibition (%) [13] | α-glucosidase band (45 KDa) Qty (Band Quantity) [14]
1 | COc1ccc(Nc2nn3c(-c4ccccc4)ccnc3c2C(=O)Nc2ccccc2)cc1 [12a] | 134 µg/mL (≈ 308 µM) | 47.8 µg/mL (≈ 110 µM) | 38.1 µg/mL (≈ 87.6 µM) | 3.5 | 7.67 mM | 14.92 ± 0.02% | 16.24 ± 0.04% | 17.29 ± 0.04 µg/mL | 19.63 ± 0.04 µg/mL | 7.67 ± 0.01% | 6470 ± 10 µg/mL | 25.28 ± 0.06% | 14.91 ± 0.03% | 30.58 ± 0.07 mg gallic acid per g |  |  | 
2 | COc1ccc(Nc2nn3c(-c4ccccc4)ccnc3c2C(=O)Nc2ccc(Cl)cc2)cc1 [12b] | 305 µg/mL (≈ 649 µM) | 40.5 µg/mL (≈ 86.3 µM) | 29.8 µg/mL (≈ 63.3 µM) | 10.24 | 6.7 mM | 16.00 ± 0.04% | 17.55 ± 0.04% | 17.97 ± 0.04 µg/mL | 18.33 ± 0.04 µg/mL | 9.66 ± 0.02% | 5180 ± 10 µg/mL | 28.23 ± 0.06% | 16.25 ± 0.04% | 31.27 ± 0.07 mg gallic acid per g |  |  | 
3 | C[C@H]1O[C@H](O[C@H]2[C@H](O)[C@@H](O)[C@@H](O[C@H]3[C@H](O)[C@@H](O)C(O)O[C@@H]3CO)O[C@@H]2CO)[C@H](O)[C@@H](O)[C@@H]1N[C@H]1C=C(CO)[C@@H](O)[C@H](O)[C@H]1O (stereo partly shown) [Acarbose] |  |  |  |  |  |  |  |  |  | 47.70 ± 0.01% | 1070 ± 10 µg/mL |  |  |  | 65.95 ± 0.01% | 55.45 ± 0.01% | completely decreasing the protein band
4 | O=C1O[C@H]([C@@H](O)CO)C(O)=C1O [Ascorbic acid, reference compound] |  |  |  |  |  |  |  |  | 4.05 ± 0.01 µg/mL |  |  | 39.09 ± 0.09% |  |  |  |  | 
5 | O=C(O)Cc1ccccc1Nc1c(Cl)cccc1Cl [Diclofenac sodium, reference compound] |  |  |  |  |  |  |  |  |  |  |  |  | 41.88 ± 0.09% |  |  |  | 
6 | COc1cccc2c1C(=O)c1c(O)c3c(c(O)c1C2=O)C[C@@](O)(C(=O)CO)C[C@@H]3O[C@H]1C[C@H](N)[C@H](O)[C@H](C)O1 [Doxorubicin, reference compound] | 76 µg/mL (≈ 140 µM) | 31.3 µg/mL (≈ 57.6 µM) | 28.4 µg/mL (≈ 52.3 µM) | 2.67 |  |  |  |  |  |  |  |  |  |  |  |  | 
